Data: PMC3966491 (Chemical biology & drug design, 2013)

Legend:
[1] = system: Human UACC903 melanoma cells xenograft; assay: in vivo melanoma xenograft study; details: oral gavage twice a week, 10 mg/kg and 25 mg/kg, single agent, nude mice
AKT2 (PKB beta) = AKT2 (PKB beta) (Homo sapiens, UniProt P31751); assay: AKT2 in vitro kinase assay; format: biochemical
In short: (§1)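 Z′-LYTE assay. Enzyme per 10 μL reaction: AKT1 0.34–7.65 ng, AKT2 1–40 ng, or AKT3 0.56–8.3 ng. Reaction contained 2 μM Ser/Thr 06 peptide, ATP at Km, 50 mM HEPES pH 7.5, 0.01% BRIJ-35, 10 mM MgCl2 and 1 mM EGTA. After 1 h, Development Reagent A (1:2048) protease cleaved non-phosphorylated peptide. Read-out was the coumarin 445 nm/fluorescein 520 nm emission ratio; curves were fitted.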

AKT3 (PKB gamma) = AKT3 (PKB gamma) (Homo sapiens, UniProt Q9Y243); assay: AKT3 in vitro kinase assay; format: biochemical
In short: as §1

[2] = in vitro microsomal stability; format: in vitro ADME
IKBKB (IKK beta) = target: T1, IKBKB (IKK beta) (Homo sapiens, UniProt O14920); assay: IKKβ; format: biochemical
T1 sequence (O14920 1-756): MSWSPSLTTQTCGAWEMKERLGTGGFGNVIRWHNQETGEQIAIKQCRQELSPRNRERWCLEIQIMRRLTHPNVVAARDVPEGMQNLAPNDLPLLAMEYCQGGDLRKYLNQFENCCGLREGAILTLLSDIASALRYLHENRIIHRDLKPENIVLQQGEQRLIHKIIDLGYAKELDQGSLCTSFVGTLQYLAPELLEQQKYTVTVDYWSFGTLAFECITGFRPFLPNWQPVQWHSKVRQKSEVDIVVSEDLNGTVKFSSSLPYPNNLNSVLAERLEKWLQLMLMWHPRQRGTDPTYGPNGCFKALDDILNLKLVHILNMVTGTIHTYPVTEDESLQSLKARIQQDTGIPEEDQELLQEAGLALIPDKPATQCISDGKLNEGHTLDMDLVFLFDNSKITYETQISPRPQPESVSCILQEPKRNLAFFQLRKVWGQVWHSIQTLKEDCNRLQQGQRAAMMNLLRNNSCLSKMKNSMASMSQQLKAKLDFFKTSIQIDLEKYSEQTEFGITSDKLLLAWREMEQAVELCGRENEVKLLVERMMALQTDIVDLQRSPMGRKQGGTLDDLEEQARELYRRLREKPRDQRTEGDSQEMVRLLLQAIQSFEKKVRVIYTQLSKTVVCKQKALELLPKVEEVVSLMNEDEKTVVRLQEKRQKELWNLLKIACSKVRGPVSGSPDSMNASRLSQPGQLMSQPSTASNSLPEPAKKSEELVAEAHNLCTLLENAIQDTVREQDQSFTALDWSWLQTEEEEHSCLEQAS
In short: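 Z′-LYTE format. Development used Reagent B (1:64) protease; read-out was the coumarin 445 nm/fluorescein 520 nm emission ratio. Where noted, IC50 was predicted from % inhibition at 10 μM test compound, mean of two experiments.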

[3] = system: UACC903 xenograft tumor sections; assay: TUNEL and IκB immunohistochemistry of xenograft tumor sections; format: in vivo, nude mice; details: tumors from treated mice vs vehicle, after 28 days
In short: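 Female nude mice (6–7 weeks) received 1×10^6 UACC903 cells in PBS subcutaneously in the flank. After 4 weeks, tumours were fixed, paraffin-sectioned, immunostained (DAB, haematoxylin) or TUNEL-stained, then scanned. Scores: TUNEL-positive nuclei/area and IκB immunoscore/area; error bars SEM.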

AKT1 (PKB alpha) = AKT1 (PKB alpha) (Homo sapiens, UniProt P31749); assay: AKT1 in vitro kinase assay; format: biochemical
In short: as §1

CHUK (IKK alpha) = target: T2, CHUK (IKK alpha) (Homo sapiens, UniProt O15111); assay: IKKα; format: biochemical
T2 sequence (O15111 1-745): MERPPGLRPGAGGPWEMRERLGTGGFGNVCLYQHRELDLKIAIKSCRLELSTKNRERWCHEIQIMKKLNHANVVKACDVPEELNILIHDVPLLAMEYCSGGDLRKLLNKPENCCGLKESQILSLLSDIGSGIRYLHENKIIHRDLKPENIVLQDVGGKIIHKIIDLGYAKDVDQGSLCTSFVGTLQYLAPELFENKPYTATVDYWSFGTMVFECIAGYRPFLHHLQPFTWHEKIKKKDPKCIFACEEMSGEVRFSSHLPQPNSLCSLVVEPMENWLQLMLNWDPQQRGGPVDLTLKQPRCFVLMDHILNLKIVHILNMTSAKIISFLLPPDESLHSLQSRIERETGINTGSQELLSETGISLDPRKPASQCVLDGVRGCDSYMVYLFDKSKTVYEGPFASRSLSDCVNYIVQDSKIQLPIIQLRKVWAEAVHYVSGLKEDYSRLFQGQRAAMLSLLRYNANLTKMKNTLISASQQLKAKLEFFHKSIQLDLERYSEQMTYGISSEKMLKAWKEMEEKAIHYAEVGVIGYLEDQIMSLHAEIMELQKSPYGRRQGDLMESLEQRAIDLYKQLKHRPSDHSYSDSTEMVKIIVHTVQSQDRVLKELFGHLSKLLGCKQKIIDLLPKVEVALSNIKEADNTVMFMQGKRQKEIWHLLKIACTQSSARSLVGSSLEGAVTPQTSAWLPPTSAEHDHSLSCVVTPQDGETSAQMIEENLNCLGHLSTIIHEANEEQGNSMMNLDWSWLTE
In short: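 ADAPTA ADP-detection format. Detection mix added EDTA (stop), europium-labelled anti-ADP antibody and Alexa Fluor 647 ADP tracer; ADP formation was taken from the emission ratio. Where noted, IC50 was predicted from % inhibition at 1 μM test compound, mean of two experiments.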

[4] = system: phosphorylation of IKK Ser176/180 and total IκB levels; assay: Western blot of NF-κB pathway in TNF-α stimulated UACC903 cells; format: cell-based, human; details: 10 μM, 1 hour prior to TNF-α stimulation (20 ng/ml)
[5] = in vitro plasma stability; format: in vitro ADME
[6] = system: 21 protein kinases including SPHK1, SPHK2, FES and AURKB; assay: in vitro selectivity against 21 protein kinases; format: biochemical; details: 21 protein kinases previously inhibited by compound 1
[7] = system: AKT levels and phosphorylation of its substrate PRAS40; assay: Western blot of AKT pathway in melanoma UACC903 cells; format: cell-based, human; details: 4 hours

Chain of AKT2 (PKB beta) (P31751 whole entry): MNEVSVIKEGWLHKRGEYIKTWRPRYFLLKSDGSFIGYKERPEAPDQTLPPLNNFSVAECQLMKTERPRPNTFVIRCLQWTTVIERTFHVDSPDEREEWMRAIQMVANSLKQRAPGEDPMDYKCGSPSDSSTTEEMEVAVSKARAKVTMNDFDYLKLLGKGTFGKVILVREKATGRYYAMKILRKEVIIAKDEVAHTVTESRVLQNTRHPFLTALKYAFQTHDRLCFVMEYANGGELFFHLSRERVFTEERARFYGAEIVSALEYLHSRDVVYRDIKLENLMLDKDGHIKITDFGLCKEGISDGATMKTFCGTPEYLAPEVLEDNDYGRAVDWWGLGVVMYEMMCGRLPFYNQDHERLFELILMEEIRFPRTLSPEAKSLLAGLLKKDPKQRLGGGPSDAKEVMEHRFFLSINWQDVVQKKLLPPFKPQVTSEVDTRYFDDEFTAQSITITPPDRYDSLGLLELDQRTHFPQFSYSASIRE
Chain of AKT1 (PKB alpha) (P31749 whole entry): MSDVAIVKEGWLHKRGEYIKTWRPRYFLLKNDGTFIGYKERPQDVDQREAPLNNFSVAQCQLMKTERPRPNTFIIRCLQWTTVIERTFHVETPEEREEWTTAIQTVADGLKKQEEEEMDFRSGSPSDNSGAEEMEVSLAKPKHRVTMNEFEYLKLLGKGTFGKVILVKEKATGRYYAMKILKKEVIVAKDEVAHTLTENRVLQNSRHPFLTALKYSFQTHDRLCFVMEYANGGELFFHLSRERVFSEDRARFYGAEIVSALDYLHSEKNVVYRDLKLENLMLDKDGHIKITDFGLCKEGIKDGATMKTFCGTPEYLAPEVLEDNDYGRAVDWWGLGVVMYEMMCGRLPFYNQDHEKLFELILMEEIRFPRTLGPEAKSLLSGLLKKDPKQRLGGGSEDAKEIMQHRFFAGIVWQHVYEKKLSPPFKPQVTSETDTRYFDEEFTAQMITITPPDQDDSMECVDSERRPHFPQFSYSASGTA
Chain of AKT3 (PKB gamma) (Q9Y243 whole entry): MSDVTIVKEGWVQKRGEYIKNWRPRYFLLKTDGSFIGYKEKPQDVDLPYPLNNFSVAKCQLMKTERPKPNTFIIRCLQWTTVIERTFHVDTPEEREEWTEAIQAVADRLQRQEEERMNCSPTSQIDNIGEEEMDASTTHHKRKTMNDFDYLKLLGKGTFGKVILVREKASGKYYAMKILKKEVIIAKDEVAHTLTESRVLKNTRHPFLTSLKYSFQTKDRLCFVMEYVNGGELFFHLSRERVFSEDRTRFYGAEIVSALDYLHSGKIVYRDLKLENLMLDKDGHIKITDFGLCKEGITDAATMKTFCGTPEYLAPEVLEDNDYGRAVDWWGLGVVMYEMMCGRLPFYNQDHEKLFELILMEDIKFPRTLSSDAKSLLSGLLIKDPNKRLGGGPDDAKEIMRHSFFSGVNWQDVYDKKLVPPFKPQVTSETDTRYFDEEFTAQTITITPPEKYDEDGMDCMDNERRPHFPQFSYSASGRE

**Q.** Which “tumor growth in xenograft” value [1] does the source give for `O=C(/C=C/c1nc2cc(F)ccc2[nH]1)c1c(-c2ccccc2)c2cc(Cl)ccc2[nH]c1=O` [compound 42, (E)-6-chloro-3-(3-(5-fluoro-1H-benzo[d]imidazol-2-yl)acryloyl)-4-phenylquinolin-2(1H)-one] here?
**A.** The value was “Remarkable tumor growth/suppression”.

**Q.** And the IC50 (AKT2 (PKB beta))?
**A.** Its IC50 is 3.43 µM.

**Q.** And the IC50 (AKT3 (PKB gamma))?
**A.** Its IC50 is 6.49 µM.

**Q.** And the microsomal stability [2]?
**A.** The microsomal stability was “favorable”.

**Q.** What about the IC50 (IKBKB (IKK beta)) of the same molecule?
**A.** The IC50 was 1.9 µM.

**Q.** What about the “IκB expression in tumors” value [3] of the same molecule?
**A.** The value was “higher IκB expression”.

**Q.** What about the “apoptosis in tumors (TUNEL staining)” value [3] of the same molecule?
**A.** Its value is “higher levels of apoptosis”.

**Q.** What about the IC50 (AKT1 (PKB alpha)) of the same molecule?
**A.** The IC50 was 5.01 µM.

**Q.** What about the IC50 (CHUK (IKK alpha)) of the same molecule?
**A.** The IC50 was 6.03 µM.

**Q.** What about the “inhibition of phosphorylation of IKK Ser176/180 and total IκB levels” value [4] of the same molecule?
**A.** The value was “effectively inhibited”.

**Q.** What about the plasma stability [5] of the same molecule?
**A.** Its plasma stability is “favorable”.

**Q.** What about the “IC50 values against all the selected kinases (in words)” value [6] of the same molecule?
**A.** Its value is “low micromolar range”.

**Q.** What about the “inhibition of AKT levels and PRAS40 phosphorylation” value [7] of the same molecule?
**A.** The value was “effectively inhibited”.
